Active and inactive are the calls of the source. The calls are words filed in the database; no cut-off is given here.
Key:
[1] = Binding affinity to 5'-end biotinylated ADAM10 A10-RNA QGRS (unknown origin) by surface plasmon resonance assay method
Outline: (§1)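 SPR with 5′-biotinylated A10-RNA-Wt or A10-RNA-Mut immobilized on a neutravidin chip in running buffer (50 mM Tris-HCl pH 7.5, 100 mM KCl). Ligand serial dilutions in running buffer injected at 20 μL/min for association, then dissociation. Chip regenerated with 50 mM NaOH between runs.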

[2] = Binding affinity to 5'-end biotinylated ADAM10 A10-mutant RNA QGRS (unknown origin) by surface plasmon resonance assay method; outline: as §1
HeLa = test: Binding affinity to ADAM10 A10-RNA QGRS (unknown origin) transfected in human HeLa cells assessed as increase in ADAM10 translation efficiency at 2 uM after 24 hrs by Renilla/firefly dual luciferase reporter assay; assay type: cell-based
Outline: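 HeLa cells transfected with 0.8 μg A10-Wt, A10-Mut or A10-Del plasmid (G-quadruplex motif upstream of Renilla in psiCHECK-2). Screening: 24 h at a single 2 μM concentration. Follow-up: plasmid for 12 h, then 0, 0.5, 1 or 2.5 μM for 24 h. Renilla normalized to firefly, relative to untreated control; mean ± SD of three independent measurements.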

[3] = Toxicity against human HeLa cells assessed as reduction in cell viability after 24 hrs by MTT assay; assay type: cell-based
[4] = Toxicity against APP expressing HEK cells assessed as reduction in cell viability after 48 hrs by MTT assay; assay type: cell-based, HEK293; conditions: human

Row | Structure (SMILES) | Kd [1] [µM] | Activity [2] | Activity (HeLa) [%] | IC50 at 24 h [3] [µM] | IC50 at 48 h [4] [µM]
1 | COc1cc(/C=C/c2cc(N3CCOCC3)c3ccccc3[n+]2C)cc(OC)c1O | 27.1 | inactive | – | – | –
2 | COc1cc(/C=C/c2ccc3ccccc3[n+]2C)ccc1N1CCOCC1 | 28.2 | inactive | 102 | 32.8 | 49.1
3 | C[n+]1c(/C=C/c2cc([N+](=O)[O-])ccc2O)cc(N2CCOCC2)c2ccccc21 | > 50 | inactive | – | 17.3 | –
4 | COc1cc(/C=C/c2cc(N3CCCCC3)c3ccccc3[n+]2C)cc(OC)c1O | 25 | inactive | – | – | –
5 | COc1cc(/C=C/c2ccc3ccccc3[n+]2C)cc(OC)c1OC | 9.3 | inactive | – | – | –
6 | C[n+]1c(/C=C/c2cc([N+](=O)[O-])ccc2O)cc(N2CCCCC2)c2ccccc21 | > 50 | inactive | – | – | –
7 | C[n+]1c(/C=C/c2ccc(O)cc2)ccc2ccccc21 | 15.9 | inactive | – | – | –
8 | C[n+]1c(/C=C/c2cc([N+](=O)[O-])ccc2O)ccc2ccccc21 | 46.3 | inactive | – | – | –
9 | COc1cc(/C=C/c2ccc3ccccc3[n+]2C)ccc1F | 18 | inactive | – | – | –
10 | C[n+]1c(/C=C/c2cc3ccccc3[nH]2)ccc2ccccc21 | 3.4 | inactive | 119 | > 50 | 12.4
11 | C[n+]1c(/C=C/c2ccc(N3CCOCC3)cc2)ccc2ccccc21 | 15.8 | inactive | 92 | 43.4 | 23.3
12 | C[n+]1c(/C=C/c2ccccc2)ccc2ccccc21 | > 50 | inactive | 101 | > 50 | > 50
13 | COc1cc(/C=C/c2ccc3ccccc3[n+]2C)cc(OC)c1O | 20.5 | inactive | – | – | –

Now from value to compound, other results behind:

Row | Kd [1] [µM] | Activity [2] | Structure (SMILES) | Activity (HeLa) [%] | IC50 at 24 h [3] [µM] | IC50 at 48 h [4] [µM]
14 | > 50 | inactive | CCn1c2ccccc2c2cc(/C=C/c3cc(N4CCN(C)CC4)c4ccccc4n3)ccc21 | – | – | –
15 | 1.8 | inactive | CN1CCN(c2cc(/C=C/c3cc4ccccc4[nH]3)[n+](C)c3ccccc23)CC1 | 116 | > 50 | 18.6
16 | > 50 | inactive | CCn1c2ccccc2c2cc(/C=C/c3cc(N4CCCCC4)c4ccccc4n3)ccc21 | – | – | –
17 | 8.4 | inactive | CN1CCN(c2cc(/C=C/c3ccc(O)cc3)[n+](C)c3ccccc23)CC1 | – | – | –
18 | 16.3 | inactive | CN1CCN(c2cc(/C=C/c3cc([N+](=O)[O-])ccc3O)[n+](C)c3ccccc23)CC1 | 98.7 | > 50 | 21.5
19 | 2.6 | inactive | CN1CCN(c2cc(/C=C/c3ccc(N4CCOCC4)cc3)[n+](C)c3ccccc23)CC1 | 137 | > 50 | 29.3
20 | 33.3 | inactive | CN1CCN(c2cc(/C=C/c3ccccc3)[n+](C)c3ccccc23)CC1 | 91.5 | > 50 | 36.3
21 | 10.9 | inactive | COc1cc(/C=C/c2cc(N3CCN(C)CC3)c3ccccc3[n+]2C)cc(OC)c1OC | – | – | –
22 | 45 | inactive | CCn1c2ccccc2c2cc(/C=C/c3cc(N4CCN(CCCN(C)C)CC4)c4ccccc4[n+]3C)ccc21 | – | – | –
23 | > 50 | inactive | CCn1c2ccccc2c2cc(/C=C/c3ccc4ccccc4n3)ccc21 | – | – | –
24 | 11.7 | inactive | COc1cc(/C=C/c2cc(N3CCN(C)CC3)c3ccccc3[n+]2C)ccc1F | – | – | –
25 | > 50 | inactive | CCn1c2ccccc2c2cc(/C=C/c3cc(N4CCN(CCN(C)C)CC4)c4ccccc4[n+]3C)ccc21 | – | – | –
26 | 33 | inactive | COc1cc(/C=C/c2cc(N3CCN(C)CC3)c3ccccc3[n+]2C)ccc1N1CCOCC1 | – | – | –
27 | 16.5 | inactive | COc1cc(/C=C/c2cc(N3CCN(C)CC3)c3ccccc3[n+]2C)cc(OC)c1O | 108 | > 50 | 25.8
28 | > 50 | inactive | CCn1c2ccccc2c2cc(/C=C/c3cc(N4CCCCC4)c4ccccc4[n+]3C)ccc21 | – | – | –
29 | 47.6 | inactive | CN1CCN(c2cc(/C=C/c3ccc(N4CCOCC4)cc3)nc3ccccc23)CC1 | – | – | –
30 | 32.1 | inactive | CCn1c2ccccc2c2cc(/C=C/c3cc(N4CCN(CCO)CC4)c4ccccc4[n+]3C)ccc21 | – | – | –

From ChEMBL document CHEMBL3425405, “Discovery of Small Molecules for Up-Regulating the Translation of Antiamyloidogenic Secretase, a Disintegrin and Metalloproteinase 10 (ADAM10), by Binding to the G-Quadruplex-Forming Sequence in the 5' Untranslated Region (UTR) of Its mRNA” (J Med Chem, 2015)
